Data set [1] has as its system CWR22R. As to the kind of experiment: Antiproliferative activity against human 22Rv1 cells after 96 hrs by propidium iodide staining-based fluorescence assay. It counts as functional, cell-based.
Data set [2] has as its system LNCaP. As to the kind of experiment: Potency index, ratio of enzalutamide IC50 to test compound IC50 for human LNCAP cells. The format is functional.
Data set [3] deals with HEK293. As to the kind of experiment: Cytotoxicity against HEK293 cells assessed as reduction in cell viability at 10 uM after 24 hrs by CellTiter-Blue assay relative to control. The format is cell-based. The following applies: human, hek293, 24 h. In outline: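 HEK293 cells in DMEM with 10% FBS and 2 mM L-glutamine, seeded at 100,000 cells/ml and treated after 24 h at 10 µM for 24 h. […] Cell Titer Blue added for 2 h at 37°C, fluorescence read at 560/590 nm.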
(The colour change of resazurin is a common sign of viable cells or microbes.)

Data set [4] deals with CWR22R. The data set is described as follows: Potency index, ratio of enzalutamide IC50 to test compound IC50 for human 22Rv1 cells. It counts as functional.
Data set [5] deals with DU-145. As to the kind of experiment: Antiproliferative activity against human DU145 cells after 96 hrs by propidium iodide staining-based fluorescence assay. It counts as functional, cell-based.
For data set [6], the system named is LNCaP. As to the kind of experiment: Antiproliferative activity against human LNCAP cells after 96 hrs by propidium iodide staining-based fluorescence assay. The format is functional, cell-based.
For data set [7], the system named is VCaP. The data set is described as follows: Antiproliferative activity against human VCaP cells after 96 hrs by propidium iodide staining-based fluorescence assay. The format is functional, cell-based.
Data set [8] deals with DU-145. As to the kind of experiment: Potency index, ratio of enzalutamide IC50 to test compound IC50 for human DU145 cells. It counts as functional.
The subject of data set [9] is VCaP. As to the kind of experiment: Potency index, ratio of enzalutamide IC50 to test compound IC50 for human VCaP cells. It counts as functional.

Here are results for three molecules from ChEMBL document CHEMBL4261530, “Rational design and synthesis of novel phenylsulfonyl-benzamides as anti-prostate cancer agents” (Medchemcomm, 2017).

Some results are limits rather than exact numbers.

With `O=C(Nc1ccc(S(F)(F)(F)(F)F)cc1)c1ccc(S(=O)(=O)c2ccc(O)cc2)cc1`, the Activity result in data set [1] was “Dose-dependent effect”; in data set [3], > 50%; in data set [5] it was “Dose-dependent effect”; in [6] it was “Dose-dependent effect”; in data set [7], “Dose-dependent effect”. The “Ratio IC50” value in data set [2], in data set [4], in [8] and in data set [9] was “<=8” throughout.
Consider `O=C(Nc1ccc(S(F)(F)(F)(F)F)cc1)c1ccc(Sc2ccc(O)cc2)cc1`, for which the Activity entry is “Dose-dependent effect” in [1]; “Toxic” in [3]; “Dose-dependent effect” in data set [5]; “Dose-dependent effect” in data set [6]; “Dose-dependent effect” in data set [7]. Moreover, the “Ratio IC50” value in [2], in data set [4], in [8] and in data set [9] was “<=8” each time.
With `O=C(Nc1cc(C(F)(F)F)ccc1C(F)(F)F)c1ccc(Sc2ccc(O)cc2)cc1`, the Activity result is “Dose-dependent effect” in data set [1]; “Toxic” in data set [3]; “Dose-dependent effect” in [5]; “Dose-dependent effect” in data set [6]; “Dose-dependent effect” in [7]. Also, the “Ratio IC50” value in data set [2], in data set [4], in [8] and in [9] was “<=8” in each case.
